Test results published in ChEMBL document CHEMBL5678802, “Small-molecule p21-activated kinase inhibitor PF-3758309 is a potent inhibitor of oncogenic signaling and tumor growth” (Proc Natl Acad Sci U S A, 2010).
pIC50, pKi: −log10 of the molar value. Active and inactive are the calls of the source. The calls are words filed in the database; no cut-off is given here.

What was measured:
NCI-H1650 = experiment: Inhibition of anchorage independent cell growth in human NCI-H1650 cells incubated for 6 days by Alamar blue reagent based fluorescence plate reader analysis; type: functional; details: NCI-H1650, 144 h
NCI-H1437 = experiment: Inhibition of anchorage independent cell growth in human NCI-H1437 cells incubated for 6 days by Alamar blue reagent based fluorescence plate reader analysis; type: functional; details: NCI-H1437, 144 h
NCI-H2087 = experiment: Antiproliferative activity against human NCI-H2087 cells assessed as inhibition of cell proliferation incubated for 3 days by CellTiter-Glo Luminescent Cell Viability Assay; type: functional, cell-based; details: NCI-H2087, 72 h
Method in brief: (§1)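 Cells of each line were plated in 384-well plates on day 1 and exposed to compound from day 2 for 3 days. On day 5 all medium was aspirated. Viable cell number was read by CellTiter-Glo luminescence, which quantifies cellular ATP.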

NCI-H1573 = experiment: Inhibition of anchorage independent cell growth in human NCI-H1573 cells incubated for 6 days by Alamar blue reagent based fluorescence plate reader analysis; type: functional; details: NCI-H1573, 144 h
MIA PaCa-2 = experiment: Antiproliferative activity against human MIA PaCa-2 cells assessed as inhibition of cell proliferation incubated for 3 days by CellTiter-Glo Luminescent Cell Viability Assay; type: functional, cell-based; details: MIA PaCa-2, 72 h
Method in brief: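 Cancer cell lines seeded in 384-well plates on day 1; compound added on day 2 and incubated 3 days. On day 5 media aspirated and viable cells quantified by ATP content using CellTiter-Glo luminescence; dose-dependent proliferation effects determined.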

[1] = biological target: T1, Protein kinase C beta type (Homo sapiens, UniProt P05771); experiment: Inhibition of human PKCbeta-II in presence of ATP by cellular assay
[2] = Drug concentration in nude mouse plasma xenografted with human HCT-116 cells at 1.1 mg/kg administered via pump for 9 days by LC-MS/MS analysis; type: ADME, organism-based; details: time 9 day
GTL 16 cell line = experiment: Antitumor activity against human GTL-16 cell line xenografted in nude mouse assessed as tumor growth inhibition at 10 mg/kg, po administered once daily for 9 to 18 days relative to control; type: functional; details: time 9-18 day, read-out: TGI
Method in brief: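 Tumor cells were implanted s.c. into the right flank of female nu/nu nude mice aged 6–8 weeks. Animals were randomized into treatment groups once tumors were established (example: day 8 postimplant, about 170 mm3, animals >22 g). Compound in 0.5% methylcellulose was given by oral gavage. Tumors were measured with calipers two to three times per week.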

[3] = Antiproliferative activity against human PaTu 8988s cells assessed as inhibition of cell proliferation incubated for 3 days by CellTiter-Glo Luminescent Cell Viability Assay; type: functional, cell-based; details: 72 h; method in brief: as §1
[4] = biological target: T1, Protein kinase C beta type; experiment: Inhibition of human PKCbeta1 assessed as inhibition constant in presence of ATP
[5] = biological target: RAC-gamma serine/threonine-protein kinase (Homo sapiens, UniProt Q9Y243); experiment: Inhibition of human AKT3 in presence of ATP by cellular assay
[6] = Inhibition of YFP/YFP variant coding sequence fused PAK4/cofilin (unknown origin) expressed in HEK293 cells incubated for 8 to 24 hrs by fluorescence based analysis; type: cell-based, Homo sapiens
M24met = experiment: Antitumor activity against human M24met cells xenografted in nude mouse assessed as tumor growth inhibition at 7.5 mg/kg, po administered once daily for 9 to 18 days relative to control; type: functional; details: time 9-18 day, read-out: TGI
HCT-116 [7] = experiment: Downregulation of camptothecin-induced p53 level in human HCT-116 cells at 1 uM preincubated with compound for 15 mins followed by camptothecin stimulation and measured after 20 hrs by Western blot analysis; type: functional, cell-based; details: time 20.25 hrs
HCT-116 [8] = experiment: Downregulation of camptothecin-induced p21 waf1/cip1 level in human HCT-116 cells at 1 uM preincubated with compound for 15 mins followed by camptothecin stimulation and measured after 20 hrs by Western blot analysis; type: functional, cell-based; details: time 20.25 hrs
[9] = biological target: Ribosomal protein S6 kinase alpha-1 (Homo sapiens, UniProt Q15418); experiment: Inhibition of human RSK1 in presence of ATP
[10] = biological target: Protein kinase C gamma type (Homo sapiens, UniProt P05129); experiment: Inhibition of human PKCgamma in presence of ATP
[11] = biological target: T2, Proto-oncogene tyrosine-protein kinase Src (Homo sapiens, UniProt P12931); experiment: Inhibition of human SRC assessed as inhibition constant in presence of ATP
[12] = biological target: Ribosomal protein S6 kinase alpha-3 (Homo sapiens, UniProt P51812); experiment: Inhibition of human RSK2 in presence of ATP
SW948 = experiment: Antiproliferative activity against human SW948 cells assessed as inhibition of cell proliferation incubated for 3 days by CellTiter-Glo Luminescent Cell Viability Assay; type: functional, cell-based; details: SW948, 72 h; method in brief: as §1
NCI-H1703 = experiment: Antiproliferative activity against human NCI-H1703 cells assessed as inhibition of cell proliferation incubated for 3 days by CellTiter-Glo Luminescent Cell Viability Assay; type: functional, cell-based; details: NCI-H1703, 72 h; method in brief: as §1
[13] = biological target: Serine/threonine-protein kinase PAK 4 (Homo sapiens, UniProt O96013); details: dose 50.0 µM
[14] = biological target: T2, Proto-oncogene tyrosine-protein kinase Src; experiment: Inhibition of human SRC in presence of ATP relative to control; details: concentration not given here
HEK293 = experiment: Inhibition of YFP/YFP variant coding sequence fused Mnk1/p38alpha (unknown origin) expressed in HEK293 cells incubated for 8 to 24 hrs by fluorescence based analysis; type: cell-based; details: Homo sapiens, time 8-24 hrs
NCI-H358 = experiment: Inhibition of anchorage independent cell growth in human NCI-H358 cells incubated for 6 days by Alamar blue reagent based fluorescence plate reader analysis; type: functional; details: NCI-H358, 144 h
HCT-116 [15] = experiment: Antitumor activity against human HCT-116 cells xenografted in nude mouse assessed as reduction in AKT1 phosphorylation at S473 residue at 15 to 150 mg/kg/day administered via pump for 18 hrs by Reverse-Phase protein array analysis; type: functional, organism-based; details: dose 15-150 mg/kg/day
HCC1954 = experiment: Antiproliferative activity against human HCC1954 cells assessed as inhibition of cell proliferation incubated for 3 days by CellTiter-Glo Luminescent Cell Viability Assay; type: functional, cell-based; details: HCC1954, 72 h
Method in brief: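 Cancer cell lines seeded in 384-well plates on day 1; compound added on day 2 and left for 3 days. On day 5 all medium was aspirated, and viable cells were quantified by CellTiter-Glo luminescence, which measures cellular ATP. Dose-dependent effects on proliferation were determined.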

NCI-H1355 = experiment: Inhibition of anchorage independent cell growth in human NCI-H1355 cells incubated for 6 days by Alamar blue reagent based fluorescence plate reader analysis; type: functional; details: NCI-H1355, 144 h

T1 sequence (P05771 whole entry): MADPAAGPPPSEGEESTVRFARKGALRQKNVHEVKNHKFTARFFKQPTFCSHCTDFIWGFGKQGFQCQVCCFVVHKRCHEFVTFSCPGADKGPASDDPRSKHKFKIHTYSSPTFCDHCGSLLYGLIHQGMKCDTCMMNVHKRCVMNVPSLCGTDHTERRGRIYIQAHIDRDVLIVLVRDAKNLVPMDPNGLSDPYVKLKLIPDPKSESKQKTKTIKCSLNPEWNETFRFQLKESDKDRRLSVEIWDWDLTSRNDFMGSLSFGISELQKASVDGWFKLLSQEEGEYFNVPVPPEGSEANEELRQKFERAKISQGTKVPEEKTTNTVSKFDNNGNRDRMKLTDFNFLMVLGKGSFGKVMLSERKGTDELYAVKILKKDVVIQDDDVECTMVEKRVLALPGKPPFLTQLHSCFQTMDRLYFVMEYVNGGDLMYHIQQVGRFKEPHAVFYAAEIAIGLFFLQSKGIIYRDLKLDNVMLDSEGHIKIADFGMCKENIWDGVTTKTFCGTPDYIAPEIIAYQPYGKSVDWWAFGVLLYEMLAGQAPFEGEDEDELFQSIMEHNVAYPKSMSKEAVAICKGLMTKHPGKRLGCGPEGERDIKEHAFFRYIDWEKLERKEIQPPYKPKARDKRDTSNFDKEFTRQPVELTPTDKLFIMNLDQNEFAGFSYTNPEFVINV
T2 sequence (P12931 2-536 limits assumed): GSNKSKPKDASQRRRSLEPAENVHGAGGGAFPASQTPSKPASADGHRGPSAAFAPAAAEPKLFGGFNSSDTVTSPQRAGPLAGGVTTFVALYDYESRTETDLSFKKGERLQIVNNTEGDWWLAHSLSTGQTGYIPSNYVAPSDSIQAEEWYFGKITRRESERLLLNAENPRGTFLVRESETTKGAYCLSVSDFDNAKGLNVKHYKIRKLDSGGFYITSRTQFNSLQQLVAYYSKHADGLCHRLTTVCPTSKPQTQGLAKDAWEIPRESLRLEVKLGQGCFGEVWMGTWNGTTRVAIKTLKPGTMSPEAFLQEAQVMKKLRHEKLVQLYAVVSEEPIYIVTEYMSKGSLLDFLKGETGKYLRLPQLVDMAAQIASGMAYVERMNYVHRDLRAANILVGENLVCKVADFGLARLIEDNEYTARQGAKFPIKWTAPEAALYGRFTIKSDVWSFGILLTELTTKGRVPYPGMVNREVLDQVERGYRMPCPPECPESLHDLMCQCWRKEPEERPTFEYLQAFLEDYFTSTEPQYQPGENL
Sequence of Ribosomal protein S6 kinase alpha-3 (P51812 whole entry): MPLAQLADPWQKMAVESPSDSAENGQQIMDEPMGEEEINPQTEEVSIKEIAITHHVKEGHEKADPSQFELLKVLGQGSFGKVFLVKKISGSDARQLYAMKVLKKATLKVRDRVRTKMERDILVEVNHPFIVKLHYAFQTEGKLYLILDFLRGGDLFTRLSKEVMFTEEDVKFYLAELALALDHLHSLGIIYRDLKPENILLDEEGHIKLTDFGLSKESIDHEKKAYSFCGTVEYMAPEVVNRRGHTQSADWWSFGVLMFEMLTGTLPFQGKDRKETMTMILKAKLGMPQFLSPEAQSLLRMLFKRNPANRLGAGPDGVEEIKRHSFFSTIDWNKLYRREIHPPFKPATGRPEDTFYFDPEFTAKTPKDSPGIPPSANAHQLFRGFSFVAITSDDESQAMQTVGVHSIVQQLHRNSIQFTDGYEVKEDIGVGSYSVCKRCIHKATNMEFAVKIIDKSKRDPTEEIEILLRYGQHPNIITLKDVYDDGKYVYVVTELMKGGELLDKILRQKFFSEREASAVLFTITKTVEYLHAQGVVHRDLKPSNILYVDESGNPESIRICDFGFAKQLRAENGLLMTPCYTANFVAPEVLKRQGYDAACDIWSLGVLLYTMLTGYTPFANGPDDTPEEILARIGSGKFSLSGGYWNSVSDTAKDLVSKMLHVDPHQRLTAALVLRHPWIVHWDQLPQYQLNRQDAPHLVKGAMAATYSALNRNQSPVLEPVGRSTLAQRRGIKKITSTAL
Sequence of Serine/threonine-protein kinase PAK 4 (O96013 whole entry, looked up): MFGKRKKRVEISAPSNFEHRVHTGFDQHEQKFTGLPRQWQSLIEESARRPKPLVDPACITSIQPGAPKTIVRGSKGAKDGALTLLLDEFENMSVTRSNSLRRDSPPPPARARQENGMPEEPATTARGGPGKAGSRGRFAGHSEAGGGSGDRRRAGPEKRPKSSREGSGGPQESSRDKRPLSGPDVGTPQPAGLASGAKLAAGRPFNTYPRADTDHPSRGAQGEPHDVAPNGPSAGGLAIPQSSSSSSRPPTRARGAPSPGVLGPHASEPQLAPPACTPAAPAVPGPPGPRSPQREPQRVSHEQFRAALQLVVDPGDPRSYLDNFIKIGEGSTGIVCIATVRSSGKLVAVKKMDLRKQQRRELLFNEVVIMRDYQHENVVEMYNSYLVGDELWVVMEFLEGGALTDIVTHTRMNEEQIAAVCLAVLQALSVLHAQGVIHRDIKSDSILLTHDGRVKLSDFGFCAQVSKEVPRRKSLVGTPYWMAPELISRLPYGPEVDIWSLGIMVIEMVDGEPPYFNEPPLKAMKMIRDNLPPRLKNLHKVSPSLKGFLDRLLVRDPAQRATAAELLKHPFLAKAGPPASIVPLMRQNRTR
Sequence of RAC-gamma serine/threonine-protein kinase (Q9Y243 whole entry, the tested form may be a part): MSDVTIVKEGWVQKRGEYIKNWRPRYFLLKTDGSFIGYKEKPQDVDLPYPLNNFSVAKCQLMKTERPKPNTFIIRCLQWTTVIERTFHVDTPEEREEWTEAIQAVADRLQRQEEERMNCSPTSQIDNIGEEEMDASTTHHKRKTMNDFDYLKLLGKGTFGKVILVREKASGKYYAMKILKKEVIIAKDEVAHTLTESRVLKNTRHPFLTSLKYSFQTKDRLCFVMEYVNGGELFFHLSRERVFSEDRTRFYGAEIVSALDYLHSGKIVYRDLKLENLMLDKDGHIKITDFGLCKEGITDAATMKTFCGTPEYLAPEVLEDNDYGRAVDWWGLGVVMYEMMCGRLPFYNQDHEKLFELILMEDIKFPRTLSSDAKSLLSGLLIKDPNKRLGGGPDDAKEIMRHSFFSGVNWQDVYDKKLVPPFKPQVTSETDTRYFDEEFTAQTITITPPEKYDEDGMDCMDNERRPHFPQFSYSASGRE
Sequence of Ribosomal protein S6 kinase alpha-1 (Q15418 whole entry): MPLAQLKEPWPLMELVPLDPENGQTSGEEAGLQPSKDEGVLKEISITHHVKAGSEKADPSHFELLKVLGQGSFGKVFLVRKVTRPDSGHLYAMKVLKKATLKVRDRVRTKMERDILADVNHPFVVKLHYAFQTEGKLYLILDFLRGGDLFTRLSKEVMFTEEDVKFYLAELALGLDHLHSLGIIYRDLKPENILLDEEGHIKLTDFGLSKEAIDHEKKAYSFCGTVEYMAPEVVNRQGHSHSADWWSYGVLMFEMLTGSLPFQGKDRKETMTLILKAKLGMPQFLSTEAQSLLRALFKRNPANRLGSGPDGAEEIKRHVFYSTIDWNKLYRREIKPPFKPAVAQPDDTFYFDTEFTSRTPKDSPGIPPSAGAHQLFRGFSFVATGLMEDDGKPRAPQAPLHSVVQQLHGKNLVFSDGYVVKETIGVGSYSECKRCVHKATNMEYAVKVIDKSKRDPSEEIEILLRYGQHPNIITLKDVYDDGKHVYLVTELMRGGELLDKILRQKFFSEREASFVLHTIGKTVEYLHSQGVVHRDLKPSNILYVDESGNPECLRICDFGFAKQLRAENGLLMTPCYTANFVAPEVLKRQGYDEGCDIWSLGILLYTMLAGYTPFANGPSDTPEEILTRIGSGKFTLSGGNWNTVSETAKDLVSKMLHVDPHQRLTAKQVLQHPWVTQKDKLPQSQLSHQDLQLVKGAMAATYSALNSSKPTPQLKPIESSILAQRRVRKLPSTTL

pIC50 (NCI-H1650): 8.25
pIC50 (NCI-H1437): 8.32
pIC50 (NCI-H2087): 8.37
pIC50 (NCI-H1573): 8.63
pIC50 (MIA PaCa-2): 7.77
pIC50 [1]: 5.86
concentration at 216 h [2]: 5.6 ng/mL
pKi [4]: 6.73
pIC50 [5]: 5.44
pIC50 [6]: 7.98
pIC50 [9]: 8.70
pIC50 [10]: 7.23
pKi [11]: 7.49
pIC50 [12]: 8.70
pIC50 (SW948): 8.37
pIC50 (NCI-H1703): 8.36
deltaH [13]: -5 kcal/mol
inhibition [14]: 96%
pIC50 (NCI-H358): 8.11
pIC50 (HCC1954): 9.48
pIC50 (NCI-H1355): 7.85
Structure (SMILES): Cc1nc(Nc2n[nH]c3c2CN(C(=O)N[C@H](CN(C)C)c2ccccc2)C3(C)C)c2sccc2n1 [PF-03758309]
inhibition in vivo at 10 mg/kg (GTL 16 cell line): 0%
pIC50 [3]: 6.13
inhibition in vivo at 7.5 mg/kg (M24met): 49%
Activity (HCT-116 [7]): Active
Activity (HCT-116 [8]): Active
inhibition (HEK293): Active
Activity (HCT-116 [15]): Active
